# PolyA inhibitor: blocks polyadenylation in yeast reporter cells; activity score, % at 12 µM; AID 1875; 300,000 tested, 0.02% active; S. cerevisiae SKY197-pL101 polyadenylation reporter, beta-gal luminescence; efflux-impaired pdr1/pdr3 knockout yeast; score 100 = 6 SD above DMSO;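 active means lowest replicate activity score at least 50, where 100 means six control SD above control mean; inconclusive means lowest score under 50 but half or more replicates reach 50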;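 further: yeast exposed to compound for 9 h at 30 °C; higher score means more reporter readthrough which indicates perturbed polyadenylation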
# CSC inhib: cancer stem cell inhibition | cancer stem cell-like cells viability, luminescence | inhibition, % at 7.5 µM | 300,000 tested, 1.1% active; in the data active means inhibition above about 75%; inconclusive means no clear call, values can overlap the other calls; tested in HMLE shEcad cells
# HIF act: HIF pathway transcriptional activation | U2OS HRE-luciferase reporter, luminescence; normalized: DMSO 0%, desferrioxamine 100% | activation, % at 7.5 µM (by protocol) | 300,000 tested, 0.32% active | AID 1910;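 active means mean activation of at least 10% of the iron chelator positive control signal, with at least half of replicates also reaching 10%; inconclusive means mean and replicate majority disagree about reaching 10%; inactive means mean and most replicates under 10%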
# Calb FLC: C. albicans growth modulation with fluconazole | C. albicans CaCi-2 (fluconazole-resistant clinical isolate) + fluconazole, Alamar Blue growth, 48 h | AID 1979 | growth inhibition, % (concentration not given with the values) | 300,000 tested, 0.57% active;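 active means growth inhibition above about 58% in most replicates, limit read from the data, passing the limit was not always enough; inconclusive means exactly half the replicates above a set limit; inactive means most replicates below a set limit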;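 further: all wells also contain fluconazole at 8 µg/ml as a sub-toxic cotreatment; 0% = median of DMSO wells and 100% = median of geldanamycin control wells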
# Beta apoptosis: beta cell apoptosis inhibition; AID 435005; protection from apoptosis, % (no concentration beside the values); INS-1E cytokine-induced death, ATP luminescence, 48 h; percent of positive-control rescue, neutral wells zero; 300,000 tested, 0.8% active;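 active means Every replicate reaches about 75%, or at least half do and their mean reaches it too, limit read from the data; inconclusive means At least half of replicates reach the limit but their mean does not; inactive means Under half of replicates reach the limit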;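 further: 0% = cytokine-treated negative control wells and 100% = positive control rescue; higher means more ATP so stronger rescue from cytokine killing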
# T cruzi inh: T. cruzi replication inhibition; 300,000 tested, 1.4% active; T. cruzi beta-gal in NIH3T3, luminescence, 90 h; inhibition, % (concentration not given with the values);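 active means mean inhibition across valid replicates above about 55%, limit read from the data; inconclusive means mean below that limit but half or more replicates reach it; inactive means mean below it, under half of replicates reach it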;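 further: signal also drops with host cell toxicity which is not excluded here; 0% = plate median of DMSO wells and 100% = zero luminescence signal; higher percent means less beta-gal luminescence so fewer parasites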
#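 Assay system: NIH/3T3 fibroblasts plus reporter T. cruzi. Amount: NIH/3T3 cells, 5,000 per well. Buffer or medium: DMEM, 2% fetal bovine serum. Doses: compound pinned at 50 nL/well, DMSO. Schedule: ≥90 h infection period, 3 h prior cell attachment. Signal: luminescent β-galactosidase signal after 60 min lysis. Read-out: parasite load inhibition, %.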
# Starred values were filed as active, the others as inactive; ? = inconclusive; · = no result shown. Sampled rows, rich in hits. Any-hit rate of the full collection: about 3.1%.
SMILES,PolyA inhibitor,CSC inhib,HIF act,Calb FLC,Beta apoptosis,T cruzi inh
Clc1cccc(Cl)c1NC1=NCCN1,17,-12,0,·,2,-38
Cc1cccc(CN2CCCC(C(=O)N3CCCCC3)C2)c1 (stereo unspecified),17,-13,0,4,-1,25
O=C(COc1cccnc1[N+](=O)[O-])N1N=C(c2ccc(Cl)cc2)CC1c1ccco1 (stereo unspecified),-1,-10,0,-7,4,56*
CN1CCN(C(c2cccnc2)c2ccc3cccnc3c2O)CC1 (stereo unspecified),-21,25,3,89*,22,28
C/C(=N\NC(=O)c1ccc(Cl)c(Cl)c1)c1ccccn1,-16,81*,-1,-13,93*,60*
CCOC(=O)c1c(CSc2ccccc2)n(C)c2ccc(O)cc12,-1,-4,-1,-1,-4,11
CCCCC(=O)NC(c1ccc(OC)c(OC)c1)c1c(O)ccc2ccccc12 (stereo unspecified),-7,-15,0,16,-8,26
COc1ccc(/C=C2\SC(=S)N(Cc3cccnc3)C2=O)cc1C,13,80*,0,-3,-3,-5
Cc1cccc2cc(CNCC3CCCO3)c(Cl)nc12 (stereo unspecified),19,-14,0,99*,-1,-10
CC(C)c1csc(CN2CCC(CO)(Cc3cccc(F)c3)CC2)n1,-1,-2,0,-3,-4,68*
O=C(C#Cc1ccccc1)Nc1cccc(F)c1,-17,114*,-1,-1,97*,20
O=C(Nc1ncc(Cl)cc1Cl)c1c(F)cccc1Cl,20,·,1,-3,-6,5
CCCNC(=O)c1ccc2c(c1)nc(C)n2-c1cccc(Cl)c1,20,-15,0,4,-6,5
O=C(N/N=C/c1ccc([N+](=O)[O-])o1)c1ccc2c(c1)OCO2,11,-13,-3,29,-4,69*
Cc1ccc(NC(=O)C2CCN(c3cnccn3)CC2)cc1,1,-3,0,9,-4,63*
O=C(CN1C(=O)/C(=C\c2ccccc2Cl)Oc2ccccc21)NCc1cccnc1,23,20,0,3,11,37
Cc1ccc(F)cc1NC(=O)COC(=O)C1CCN(c2ccc(C(F)(F)F)cn2)CC1,-17,-1,0,·,-4,4
COC(=O)c1ccc(Cn2nc(C)cc2C)cc1,0,-9,2,1,-3,-14
O=C(NCc1ccccc1)C(=O)c1cn(CC(=O)N2CCOCC2)c2ccccc12,8,-3,197*,-10,-2,1
Fc1ccc(CNc2nc(-c3ccccc3)nc3ccccc23)cc1,-30,·,0,-7,·,57*
COCCN(C(=O)CSc1nnc(-c2ccccc2F)n1N)c1c(N)n(Cc2ccccc2)c(=O)[nH]c1=O,9,6,-1,9,4,-8
Cc1ccc(C)n1-c1ccc(C(=O)NN)cc1,0,·,-1,4,-3,-3
O=C(COC(=O)c1ccccc1NC(=O)c1ccccc1)c1cccc([N+](=O)[O-])c1,-12,11,0,10,-7,-6
CCOc1ccc(OCc2ccc(C(=O)NN=Cc3ccc[nH]3)cc2)cc1,·,92*,·,·,123*,·
O=C(NCc1ccccc1)c1cc[n+](CC(=O)c2cccs2)cc1,7,-2,0,2,-1,10
SMILES,PolyA inhibitor,CSC inhib,HIF act,Calb FLC,Beta apoptosis,T cruzi inh
CC(C)C1Cc2c(sc3ncnc(NN)c23)CO1 (stereo unspecified),7,11,0,6,-1,11
COc1ccc(C2NCCc3cc(OC)c(OC)cc32)cc1OC (stereo unspecified),-22,-16,0,43,-5,5
CCc1ccccc1NC(=S)NNC(=O)c1ccccc1Cl,9,-7,2,103*,2,6
CCO[C@H]1OC(C(=O)N2CCN(Cc3ccc4c(c3)OCO4)CC2)=C[C@@H](c2csc3ccccc23)[C@@H]1CCCO,-13,21,-5,21,85*,17
CC1C(=O)OC2C1CCC1(C)CCC(=O)C(C)C21 (stereo unspecified),5,10,1,3,-2,55*
O=S(=O)(c1ccccc1)N1N=C(c2ccc(Br)cc2)CC1c1ccco1 (stereo unspecified),-15,2,-1,-1,14,19
Cc1ccc(C(C)(C)C)c(OCCCn2ccnc2)c1,-16,2,-1,-19,3,34
COc1ccc(-c2c[n+](CC(=O)N3c4ccccc4Sc4ccccc43)c3n2CCC3)cc1,-6,-14,1,62,21,57*
Cc1ccccc1NC(=S)Nc1cccc2cnccc12,13,13,0,-4,129*,-8
O=C(COc1ccc(F)cc1Cl)Nc1cc(S(=O)(=O)N2CCOCC2)ccc1N1CCCCC1,-4,-1,0,-6,3,63*
CCc1ccc(OCC(=O)NNC(=O)c2ccc(NC(=O)C3CC3)cc2)cc1,-2,-1,0,-2,-5,2
COC(=O)N/N=C/c1ccc(-c2cccc(Cl)c2)o1,12,-3,1,?,1,29
S=C(NCCSCc1c(Cl)cccc1Cl)Nc1ccccc1,·,·,0,95*,4,56*
COc1ccc(-c2nc(N)ncc2-c2ccccc2)c(O)c1,-21,-6,0,15,-24,14
Cc1ccc(NS(=O)(=O)c2sc3ccc(Cl)cc3c2C)cc1,-12,98*,-1,-10,-5,-30
Cc1ccc(C)c(OCC(=O)O/N=C(\N)c2cccc([N+](=O)[O-])c2)c1,-30,11,114*,5,·,31
CCCCc1ccc(Nc2nc(CCC)cc(=O)[nH]2)cc1,20,102*,-1,-8,34,-5
Cc1cc(C(=O)CN2CCC(C)CC2)c(C)n1-c1ccccc1F,-12,-7,-1,3,5,57*
Cc1cc(C)c(CSc2ncc(-c3ccc([N+](=O)[O-])cc3)[nH]2)c(C)c1,-18,63,0,-2,7,58*
Cc1c[nH]c2cccc(OCC(CNC(C)(C)C)OC(=O)c3ccccc3)c12 (stereo unspecified),-13,-7,0,-4,3,-2
COc1cc(NC(=S)N2CCN(S(=O)(=O)c3ccccc3)CC2)cc(OC)c1,·,-3,·,122*,1,·
